The source of these data is ChEMBL document CHEMBL4020832, “Development of (6 R)-2-Nitro-6-[4-(trifluoromethoxy)phenoxy]-6,7-dihydro-5 H-imidazo[2,1- b][1,3]oxazine (DNDI-8219): A New Lead for Visceral Leishmaniasis” (J Med Chem, 2018).

In general, clearance refers to the rate of elimination divided by the concentration. A low value points to inefficient removal. By Tmax is commonly meant the time at which the peak concentration occurs. What is called Cmax is the highest concentration seen after dosing. The term AUC(0-t) denotes exposure summed from dosing to a finite time, without extrapolation to infinity. Low values mean low exposure, high ones high exposure. Usually half-life stands for the time in which the quantity being followed falls by half. Read a low half-life as fast loss.

The test system of data set [1] is Liver. Briefly: Metabolic stability in CD-1 mouse liver microsomes assessed as parent compound remaining at 0.5 uM after 0.5 hr. The data set is classed as ADME, microsome. A general note: Microsomes from liver hold many membrane-bound enzymes, among them those of drug oxidation.
The nature of data set [2]: Clearance in Swiss albino mouse at 1 mg/kg, iv by LC-MS/MS analysis. The data set is classed as ADME, organism-based. The settings on record: in vivo.
The nature of data set [3]: Volume of distribution at steady state in Swiss albino mouse at 1 mg/kg, iv by LC-MS/MS analysis. In kind it is ADME, organism-based. The note with it: in vivo, read-out: Vdss. The method, boiled down: (§1)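 Male Swiss albino mice given 1 mg/kg iv in 20% NMP/40% PEG-400 in 100 mM citrate buffer pH 3. Plasma sampled at 0.083, 0.25, 0.5, 1, 2, 4, 6, 8, 10, 24 and 48 h. Levels measured by LC–MS/MS; noncompartmental PK parameters.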

Data set [4] is described as follows: Tmax in Swiss albino mouse at 25 mg/kg, po by LC-MS/MS analysis. The settings on record: in vivo. In kind it is ADME, organism-based. The method, boiled down: (§2)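 Male Swiss albino mice dosed orally at 25 mg/kg as a suspension in 0.5% CMC/0.08% Tween 80 in water. Plasma sampled 0.25–48 h, analysed by LC–MS/MS. F from dose-normalized AUClast against a 1 mg/kg iv dose.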

Data set [5] can be described thus: Metabolic stability in hamster liver microsomes assessed as parent compound remaining at 0.5 uM after 0.5 hr. In kind it is ADME, microsome. The settings on record: read-out: Stability.
Data set [6] has as its system Liver. The experiment in a line: Metabolic stability in human liver microsomes assessed as parent compound remaining at 0.5 uM after 0.5 hr. The data set is classed as ADME, microsome.
The subject of data set [7] is Mus musculus. Briefly: (§3) Half life in Swiss albino mouse at 1 mg/kg, iv by LC-MS/MS analysis. The data set is classed as ADME, organism-based. The note with it: in vivo.
Data set [8] is described as follows: Initial concentration in Swiss albino mouse at 1 mg/kg, iv by LC-MS/MS analysis. The settings on record: in vivo. In kind it is ADME, organism-based. The method, boiled down: as §1
Data set [9] is described as follows: Cmax in Swiss albino mouse at 25 mg/kg, po by LC-MS/MS analysis. The data set is classed as ADME, organism-based. Set-up: dose 25 mg/kg, route oral. The settings on record: in vivo.
Data set [10] is described as follows: AUClast in Swiss albino mouse at 1 mg/kg, iv after 24 to 48 hrs by LC-MS/MS analysis. In kind it is ADME, organism-based. The note with it: in vivo.
Data set [11] is described as follows: AUClast in Swiss albino mouse at 25 mg/kg, po after 24 to 48 hrs by LC-MS/MS analysis. The data set is classed as ADME, organism-based. The note with it: in vivo.
Data set [12] relates to Mus musculus. Briefly: Oral bioavailability in Swiss albino mouse at 25 mg/kg by LC-MS/MS analysis. The data set is classed as ADME, organism-based. The note with it: in vivo. The essentials: as §2
A short description of data set [13]: as §3. The settings on record: Swiss albino, in vivo. In kind it is ADME, organism-based.

For the molecule `O=[N+]([O-])c1cn2c(n1)OCC(COc1ccc(OC(F)(F)F)cc1)C2` (stereo unspecified), the Stability amounted to 88% in the data set with Liver [1] and 78% in the data set on Liver [6]. This molecule also registered a clearance in data set [2] of 13 mL/min/kg. Further, the Vd in data set [3] was 2.5 L/kg. For the same molecule, in data set [4], the Tmax came to 1 h. Besides, in data set [5], the remaining at 0.5 h, 0.5 µM amounted to 70%. In the data set on Mus musculus [7], this molecule registered a t1/2 of 2 h. The same molecule gave a C0 in data set [8] of 340 ng/mL. In addition, the peak level in data set [9] (Cmax) was 1500 ng/mL. Also, the AUC(0-t) is 1250 ng·h/mL in data set [10] and 15700 ng·h/mL in data set [11]. In the data set with Mus musculus [12], the F is listed as 50%.

Turning to `O=[N+]([O-])c1cn2c(n1)OCC(COc1ccc(-c3ccc(OC(F)(F)F)cc3)nc1)C2` (stereo unspecified), the Stability in the data set with Liver [1] came out at 96%. The molecule also showed a clearance in data set [2] of 1.2 mL/min/kg. Besides, in data set [3], the Vd was found to be 1.9 L/kg. In addition, the Tmax in data set [4] was 10 h. The remaining at 0.5 h, 0.5 µM in data set [5] was 88%. The molecule further showed a half-life in data set [13] of 1200 min. In [8], this molecule had a C0 of 750 ng/mL. In data set [9], this molecule showed a Cmax of 870 ng/mL. Also, the F in the data set with Mus musculus [12] came to 11%.

For `O=[N+]([O-])c1cn2c(n1)OCC(COc1ccc(-c3ccc(F)cc3)nc1)C2` (stereo unspecified), the clearance in [2] is 5.2 mL/min/kg. The Vd in data set [3] stood at 1.8 L/kg. For the same molecule, the time of peak concentration (Tmax) in data set [4] was determined as 8 h. Besides, in [5], the remaining at 0.5 h, 0.5 µM is 64%. Also, in [13], the half-life is 162 min. The same molecule showed a C0 in [8] of 440 ng/mL. This molecule registered a Cmax in [9] of 840 ng/mL. Moreover, the AUC(0-t) in [10] was found to be 3180 ng·h/mL; in [11], 12000 ng·h/mL. Besides, in the data set with Mus musculus [12], the F is listed as 15%.
